From ChEMBL document CHEMBL1914435, “Synthesis and evaluation of novel macrocyclic antifungal peptides” (2011)
≈ marks a conversion by molar mass, not a printed value. Calls of active or inactive are those of the source. No cut-off for these calls is given here. Starred links: 1 amine or outer side, 2 acyl side, 3 side chain; linkers in the order of their positions; H or OH if unused. Positions of bridges follow the written chain, without caps; N, C: chain ends. Non-standard residues stand in square brackets, D forms with d. Residues, ends and D or L forms follow the SMILES beside them. *: point of attachment. pTerphenylCO(4''-OnC5H11) = CCCCCOc1ccc(-c2ccc(-c3ccc(C(=O)*)cc3)cc2)cc1; hTyr = N[C@@H](CCc1ccc(O)cc1)C(=O)O; Ethylenediamine = C(CN[*:2])N[*:1]; Palmitoyl = CCCCCCCCCCCCCCCC(=O)*; Hyp = O=C(O)[C@@H]1C[C@@H](O)CN1; AllylGly = C=CC[C@H](N)C(=O)O; Orn = NCCC[C@H](N)C(=O)O; NHNH2 = NN*

How the values were obtained:
[1] = system: Candida albicans; assay: Antifungal activity against Candida albicans CBS 9975 assessed as enlarged round cells with distorted cytoplasm after 24 hrs by broth microdilution method; format: functional, organism-based
[2] = system: Candida albicans; assay: Antifungal activity against Candida albicans CBS 9975 assessed as enlarged round cells with large vacuoles after 24 hrs by broth microdilution method; format: functional, organism-based
[3] = system: Candida albicans; assay: Antifungal activity against Candida albicans CBS 9975 assessed as agglutinated enlarged round cells after 24 hrs by broth microdilution method; format: functional, organism-based
[4] = system: Candida albicans; assay: Antifungal activity against Candida albicans CBS 9975 after 24 hrs by broth microdilution method; format: functional; details: for MIC: CBS 9975, 24 h
Summary of the method: (§1)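 Broth microdilution in YPD (1% yeast extract, 2% peptone, 1% dextrose). Compounds dissolved in water or 10% DMSO at 1 mg/mL, diluted fivefold in YPD, then serially twofold. CBS yeast isolates were grown on YPD agar for 24 h at 30 °C, then in YPD broth with shaking for 24 h. Inoculum was ~1.5 × 10³ cells/ml. Incubation at 30 °C. MIC read visually at 24 h as the lowest concentration giving full growth inhibition.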

[5] = system: Candida albicans; assay: Antifungal activity against Candida albicans CBS 9975 assessed as reduction in budding cells after 24 hrs by broth microdilution method; format: functional, organism-based
[6] = system: Candida albicans; assay: Antifungal activity against Candida albicans after 24 hrs by broth microdilution method; format: functional, organism-based; summary of the method: as §1
[7] = system: Candida dubliniensis; assay: Antifungal activity against Candida dubliniensis after 24 hrs by broth microdilution method; format: functional, organism-based; summary of the method: as §1
[8] = system: Nakaseomyces glabratus; assay: Antifungal activity against Candida glabrata after 24 hrs by broth microdilution method; format: functional, organism-based; summary of the method: as §1
[9] = system: Candida tropicalis; assay: Antifungal activity against Candida tropicalis after 24 hrs by broth microdilution method; format: functional, organism-based; summary of the method: as §1
[10] = system: Candida parapsilosis; assay: Antifungal activity against Candida parapsilosis after 24 hrs by broth microdilution method; format: functional, organism-based; summary of the method: as §1
[11] = system: Pichia kudriavzevii; assay: Antifungal activity against Candida krusei after 24 hrs by broth microdilution method; format: functional, organism-based; summary of the method: as §1

In the case of `CCCCCOc1ccc(-c2ccc(-c3ccc(C(=O)N[C@H]4C/C=C\C[C@@H](C(=O)O)NC(=O)[C@@H]5C[C@@H](O)CN5C(=O)[C@H](CCCN)NC(=O)[C@H](CCc5ccc(O)cc5)NC(=O)[C@@H]5C[C@@H](O)CN5C(=O)[C@H]([C@@H](C)O)NC4=O)cc3)cc2)cc1` ({pTerphenylCO(4''-OnC5H11)}-[AllylGly]T[Hyp][hTyr][Orn][Hyp][AllylGly]-OH; staple (Z) 1-7), the Activity [1] is reported as “Active”, the Activity [2] is reported as “Active” and the Activity [3] is reported as “Active”. For the same compound, the Activity [4] was “Dose-dependent effect”, the MIC [4] was greater than 100 mg/L and the Activity [5] was “Active”.

With `CCCCCCCCCCCCCCCC(=O)N[C@H]1CCCNC(=O)[C@@H]2C[C@@H](O)CN2C(=O)[C@H](CCCN)NC(=O)[C@H](CCc2ccc(O)cc2)NC(=O)[C@@H]2C[C@@H](O)CN2C(=O)[C@H]([C@@H](C)O)NC1=O` (Palmitoyl-[Orn]T[Hyp][hTyr][Orn][Hyp]; lactam 1-C) the MIC [4] was 4.38 mg/L (≈ 4.51 µM), the Activity [6] was “Active” and the Activity [7] was “Active”. For the same compound, the Activity [8] was “Active”, the Activity [9] was “Active” and the Activity [10] was “Active”. The Activity [11] was “Active”.

`CCCCCOc1ccc(-c2ccc(-c3ccc(C(=O)N[C@H]4CCCC[C@@H](C(=O)O)NC(=O)[C@@H]5C[C@@H](O)CN5C(=O)[C@H](CCCN)NC(=O)[C@H](CCc5ccc(O)cc5)NC(=O)[C@@H]5C[C@@H](O)CN5C(=O)[C@H]([C@@H](C)O)NC4=O)cc3)cc2)cc1` showed an MIC [4] greater than 100 mg/L.

In the case of `CCCCCOc1ccc(-c2ccc(-c3ccc(C(=O)N[C@H]4CCCNC(=O)[C@@H]5C[C@@H](O)CN5C(=O)[C@H]([C@@H](C)O)NC(=O)[C@H](CCc5ccc(O)cc5)NC(=O)[C@@H]5C[C@@H](O)CN5C(=O)[C@H]([C@@H](C)O)NC4=O)cc3)cc2)cc1` ({pTerphenylCO(4''-OnC5H11)}-[Orn]T[Hyp][hTyr]T[Hyp]; lactam 1-C), the MIC [4] is reported as 0.47 mg/L (≈ 0.442 µM), the Activity [6] is reported as “Active” and the Activity [7] is reported as “Active”. The Activity [8] was “Active”, the Activity [9] was “Active” and the Activity [10] was “Active”. The Activity [11] was “Active”.

With `CCCCCCCCCCCCCCCC(=O)N[C@H]1C/C=C\C[C@@H](C(N)=O)NC(=O)[C@@H]2C[C@@H](O)CN2C(=O)[C@H](CCCN)NC(=O)[C@H](CCc2ccc(O)cc2)NC(=O)[C@@H]2C[C@@H](O)CN2C(=O)[C@H]([C@@H](C)O)NC1=O` (Palmitoyl-[AllylGly]T[Hyp][hTyr][Orn][Hyp][AllylGly]-NH2; staple (Z) 1-7) the MIC [4] was greater than 100 mg/L.

`CCCCCOc1ccc(-c2ccc(-c3ccc(C(=O)N[C@H]4C/C=C\C[C@@H](C(=O)NN)NC(=O)[C@@H]5C[C@@H](O)CN5C(=O)[C@H](CCCN)NC(=O)[C@H](CCc5ccc(O)cc5)NC(=O)[C@@H]5C[C@@H](O)CN5C(=O)[C@H]([C@@H](C)O)NC4=O)cc3)cc2)cc1` ({pTerphenylCO(4''-OnC5H11)}-[AllylGly]T[Hyp][hTyr][Orn][Hyp][AllylGly]-NHNH2; staple (Z) 1-7) was tested, and the Activity [4] was “Dose-dependent effect” and the MIC [4] was greater than 100 mg/L.

`CCCCCCCCCCCCCCCC(=O)N[C@H]1CCCC[C@@H](C(N)=O)NC(=O)[C@@H]2C[C@@H](O)CN2C(=O)[C@H](CCCN)NC(=O)[C@H](CCc2ccc(O)cc2)NC(=O)[C@@H]2C[C@@H](O)CN2C(=O)[C@H]([C@@H](C)O)NC1=O` showed an MIC [4] greater than 100 mg/L.

With `CCCCCOc1ccc(-c2ccc(-c3ccc(C(=O)N[C@H]4CCCNC(=O)[C@@H]5C[C@@H](O)CN5C(=O)[C@H](CCCN)NC(=O)[C@H](CCc5ccc(O)cc5)NC(=O)[C@@H]5C[C@@H](O)CN5C(=O)[C@H]([C@@H](C)O)NC4=O)cc3)cc2)cc1` ({pTerphenylCO(4''-OnC5H11)}-[Orn]T[Hyp][hTyr][Orn][Hyp]; lactam 1-C) the MIC [4] was 0.14 mg/L (≈ 0.13 µM), the Activity [6] was “Active” and the Activity [7] was “Active”. For the same compound, the Activity [8] was “Active”, the Activity [9] was “Active” and the Activity [10] was “Active”. For the same compound, the Activity [11] was “Active”.

`CCCCCCCCCCCCCCCC(=O)N[C@H]1CCCC[C@@H](C(=O)O)NC(=O)[C@@H]2C[C@@H](O)CN2C(=O)[C@H](CCCN)NC(=O)[C@H](CCc2ccc(O)cc2)NC(=O)[C@@H]2C[C@@H](O)CN2C(=O)[C@H]([C@@H](C)O)NC1=O` showed an MIC [4] greater than 100 mg/L.

`CCCCCCCCCCCCCCCC(=O)N[C@H]1CCCNC(=O)[C@@H]2C[C@@H](O)CN2C(=O)[C@H]([C@@H](C)O)NC(=O)[C@H](CCc2ccc(O)cc2)NC(=O)[C@@H]2C[C@@H](O)CN2C(=O)[C@H]([C@@H](C)O)NC1=O` (Palmitoyl-[Orn]T[Hyp][hTyr]T[Hyp]; lactam 1-C) was tested, and the MIC [4] was 25 mg/L (≈ 26.1 µM), the Activity [6] was “Active” and the Activity [7] was “Active”. The Activity [8] was “Active”, the Activity [9] was “Active” and the Activity [10] was “Active”. For the same compound, the Activity [11] was “Active”.

`CCCCCOc1ccc(-c2ccc(-c3ccc(C(=O)N[C@H]4C/C=C\C[C@@H](CO)NC(=O)[C@@H]5C[C@@H](O)CN5C(=O)[C@H](CCCN)NC(=O)[C@H](CCc5ccc(O)cc5)NC(=O)[C@@H]5C[C@@H](O)CN5C(=O)[C@H]([C@@H](C)O)NC4=O)cc3)cc2)cc1` was tested, and the Activity [4] was “Dose-dependent effect” and the MIC [4] was greater than 100 mg/L.

`CCCCCCCCCCCCCCCC(=O)N[C@H]1CSSC[C@@H](C(N)=O)NC(=O)[C@@H]2C[C@@H](O)CN2C(=O)[C@H](CCCN)NC(=O)[C@H](CCc2ccc(O)cc2)NC(=O)[C@@H]2C[C@@H](O)CN2C(=O)[C@H]([C@@H](C)O)NC1=O` (Palmitoyl-CT[Hyp][hTyr][Orn][Hyp]C-NH2; disulfide 1-7) gave an MIC [4] greater than 100 mg/L.

`CCCCCOc1ccc(-c2ccc(-c3ccc(C(=O)N[C@H]4C/C=C\C[C@@H](C(=O)NCCN)NC(=O)[C@@H]5C[C@@H](O)CN5C(=O)[C@H](CCCN)NC(=O)[C@H](CCc5ccc(O)cc5)NC(=O)[C@@H]5C[C@@H](O)CN5C(=O)[C@H]([C@@H](C)O)NC4=O)cc3)cc2)cc1` ({pTerphenylCO(4''-OnC5H11)}-[AllylGly]T[Hyp][hTyr][Orn][Hyp][AllylGly]-Ethylenediamine; staple (Z) 1-7) was tested, and the Activity [4] was “Dose-dependent effect” and the MIC [4] was greater than 100 mg/L.

Work on `CCCCCOc1ccc(-c2ccc(-c3ccc(C(=O)N[C@H]4C/C=C\C[C@@H](C(=O)OC)NC(=O)[C@@H]5C[C@@H](O)CN5C(=O)[C@H](CCCN)NC(=O)[C@H](CCc5ccc(O)cc5)NC(=O)[C@@H]5C[C@@H](O)CN5C(=O)[C@H]([C@@H](C)O)NC4=O)cc3)cc2)cc1` ({pTerphenylCO(4''-OnC5H11)}-[AllylGly]T[Hyp][hTyr][Orn][Hyp][AllylGly]-OMe; staple (Z) 1-7) yielded an MIC [4] greater than 100 mg/L.

For `CC[C@H](C)C[C@H](C)CCCCCCCCC(=O)N[C@H]1C[C@@H](O)[C@@H](NCCN)NC(=O)[C@@H]2[C@@H](O)CCN2C(=O)[C@H]([C@H](O)CCN)NC(=O)[C@H]([C@H](O)[C@@H](O)c2ccc(O)cc2)NC(=O)[C@@H]2C[C@@H](O)CN2C(=O)[C@H]([C@@H](C)O)NC1=O` [CASPOFUNGIN], the MIC [4] was 0.025 mg/L (≈ 0.0229 µM).

In the case of `CCCCCCCCCCCCCCCC(=O)N[C@H]1C/C=C\C[C@@H](C(=O)O)NC(=O)[C@@H]2C[C@@H](O)CN2C(=O)[C@H](CCCN)NC(=O)[C@H](CCc2ccc(O)cc2)NC(=O)[C@@H]2C[C@@H](O)CN2C(=O)[C@H]([C@@H](C)O)NC1=O` (Palmitoyl-[AllylGly]T[Hyp][hTyr][Orn][Hyp][AllylGly]-OH; staple (Z) 1-7), the MIC [4] is reported as greater than 100 mg/L.

For `CCCCCOc1ccc(-c2ccc(-c3ccc(C(=O)N[C@H]4CCCCNC(=O)[C@@H]5C[C@@H](O)CN5C(=O)[C@H](CCCN)NC(=O)[C@H](CCc5ccc(O)cc5)NC(=O)[C@@H]5C[C@@H](O)CN5C(=O)[C@H]([C@@H](C)O)NC4=O)cc3)cc2)cc1` ({pTerphenylCO(4''-OnC5H11)}-KT[Hyp][hTyr][Orn][Hyp]; lactam 1-C), the MIC [4] was greater than 100 mg/L, the Activity [6] was “Active” and the Activity [7] was “Active”. The Activity [8] was “Active”, the Activity [9] was “Active” and the Activity [10] was “Active”. For the same compound, the Activity [11] was “Active”.
